Data taken from ChEMBL document CHEMBL1122207, “Antitumor agents. 2. Bisguanylhydrazones of anthracene-9,10-dicarboxaldehydes” (1982).

Columns and labels:
Type in all cases: functional
Mus musculus [1] = organism: Mus musculus; assay: Anticancer activity measured as the number of survivors of the total treated mice with P-388 leukemia at 30 days.
Outline: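 BDF1 or CDF1 mice given 10^6 ascitic P-388 leukemia cells ip, then treated ip on days 1, 5 and 9. Cures are survivors over total treated at 30 days.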

Mus musculus [2] = assay: Percent increase in median life span of BDF1 mice with P-388 leukemia at dose 200 mg/kg administered intraperitoneally; conditions: BDF1, P388, ip, route intraperitoneal
Mus musculus [3] = organism: Mus musculus; assay: Number of survivors of the total treated mice with B-16 melanoma, at 60 days.
Outline: (§1)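 BDF1 mice were implanted ip with a homogenate from 0.05 g of B-16 melanoma and dosed ip on days 1-9. Cures are survivors over total at 60 days.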

Mus musculus [4] = assay: Percent increase in median life span of BDF1 mice with P-388 leukemia at dose 50 mg/kg administered intraperitoneally; conditions: BDF1, P388, ip, route intraperitoneal
Mus musculus [5] = assay: Percent increase in median life span of BDF1 mice with B-16 melanoma at dose 50 mg/kg administered intraperitoneally; conditions: BDF1, B16, ip, route intraperitoneal
Outline: (§2)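 BDF1 mice were implanted ip with a homogenate from 0.05 g of B-16 melanoma. Ip dosing ran on days 1-9, starting 24 h after implant, in dose-response studies following NCI protocols. The read-out was percent increase in life span (ILS). T/C ≥125% was taken as significant.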

Mus musculus [6] = organism: Mus musculus; assay: Cures is the number of survivors of the total treated mice (10) with B-16 melanoma, at 60 days.; outline: as §1
Mus musculus [7] = assay: Percent increase in median life span of BDF1 mice with P-388 leukemia at dose 12.5 mg/kg administered intraperitoneally; conditions: BDF1, P388, ip, route intraperitoneal
Mus musculus [8] = assay: Percent increase in median life span of BDF1 mice with B-16 melanoma at dose 12 mg/kg administered intraperitoneally; conditions: BDF1, B16, ip, route intraperitoneal; outline: as §2
Mus musculus [9] = assay: Percent increase in median life span of BDF1 mice with B-16 melanoma at dose 25 mg/kg administered intraperitoneally; conditions: BDF1, B16, ip, route intraperitoneal; outline: as §2
Mus musculus [10] = assay: Percent increase in median life span of BDF1 mice with B-16 melanoma administered intraperitoneally; outline: as §2
Mus musculus [11] = assay: Percent increase in median life span of BDF1 mice with P-388 leukemia at dose 6.25 mg/kg administered intraperitoneally; conditions: BDF1, P388, ip, route intraperitoneal
Mus musculus [12] = assay: Percent increase in median life span of BDF1 mice with P-388 leukemia administered intraperitoneally
Mus musculus [13] = assay: Percent increase in median life span of BDF1 mice with B-16 melanoma at dose 12.5 mg/kg administered intraperitoneally; conditions: BDF1, B16, ip, route intraperitoneal; outline: as §2
Mus musculus [14] = assay: Percent increase in median life span of BDF1 mice with P-388 leukemia at dose 25 mg/kg administered intraperitoneally; conditions: BDF1, P388, ip, route intraperitoneal

SMILES	Cures (Mus musculus [1])	ILS at 200 mg/kg (Mus musculus [2]) [%]	Cures (Mus musculus [3])	also measured
C(=N\Nc1nc2ccccc2s1)/c1c2ccccc2c(/C=N/Nc2nc3ccccc3s2)c2ccccc12	0	0	–	–
C(/CCc1c2ccccc2c(CC/C=N/NC2=NCCN2)c2ccccc12)=N\NC1=NCCN1.Cl.Cl	0	–	0	ILS at 50 mg/kg (Mus musculus [4]): 30%; ILS at 50 mg/kg (Mus musculus [5]): 0%
C(=N\NC1=NCCCCN1)/c1c2ccccc2c(/C=N/NC2=NCCCCN2)c2ccccc12	0	–	–	Cures (Mus musculus [6]): 1; ILS at 12.5 mg/kg (Mus musculus [7]): 90%; ILS at 12 mg/kg (Mus musculus [8]): 173%
N=C(N/N=C/c1c2ccccc2c(/C=N/NC(=N)NC2CCCCC2)c2ccccc12)NC1CCCCC1	0	–	0	ILS at 50 mg/kg (Mus musculus [4]): 73%; ILS at 12 mg/kg (Mus musculus [8]): 80%
C(=C\c1c2ccccc2c(/C=C/C=N/NC2=NCCN2)c2ccccc12)/C=N/NC1=NCCN1.Cl.Cl	0	36	0	ILS at 25 mg/kg (Mus musculus [9]): 46%
CN(C)CCCCCCC/N=C(\S)N/N=C/c1c2ccccc2c(/C=N/N/C(S)=N/CCCCCCCN(C)C)c2ccccc12.Cl	0	–	–	ILS (Mus musculus [10]): 0%; ILS at 6.25 mg/kg (Mus musculus [11]): 39%
COCC/N=C(\S)N/N=C/c1c2ccccc2c(/C=N/N/C(S)=N/CCOC)c2ccccc12	–	–	–	ILS (Mus musculus [12]): 0%
CN(C)CC(=O)N/N=C/c1c2ccccc2c(/C=N/NC(=O)CN(C)C)c2ccccc12.Cl.Cl	0	0	–	–
CCCCC1(CCCC)CN=C(N/N=C/c2c3ccccc3c(/C=N/NC3=NCC(CCCC)(CCCC)CN3)c3ccccc23)NC1.Cl.Cl	–	–	0	ILS at 50 mg/kg (Mus musculus [5]): 0%
CN/N=C/c1c2ccccc2c(/C=N/NC)c2ccccc12	0	0	–	–
CC1(/C=N/NC2=NCCN2)c2ccccc2C(C)(/C=N/NC2=NCCN2)c2ccccc21 (stereo not given)	–	0	–	ILS at 50 mg/kg (Mus musculus [5]): 0%
COc1ccc(OC)c2c(/C=N/NC3=NCCN3)c3ccccc3c(/C=N/NC3=NCCN3)c12.Cl.Cl	0	–	0	ILS at 50 mg/kg (Mus musculus [4]): 50%; ILS at 12.5 mg/kg (Mus musculus [13]): 64%
NC(=O)N/N=C/c1c2ccccc2c(/C=N/NC(N)=O)c2ccccc12	0	0	–	–
CN1CCN(C)C1=N/N=C/c1c2ccccc2c(/C=N/N=C2N(C)CCN2C)c2ccccc12	0	0	–	–
Cl.Cl.N=C(NCc1cccs1)N/N=C/c1c2ccccc2c(/C=N/NC(=N)NCc2cccs2)c2ccccc12	0	–	0	ILS at 50 mg/kg (Mus musculus [4]): 90%; ILS at 12 mg/kg (Mus musculus [8]): 75%
Cc1cc2c(cc1C)C(/C=N/NC1=NCCN1)c1ccccc1C2/C=N/NC1=NCCN1 (stereo not given)	–	–	–	ILS at 50 mg/kg (Mus musculus [4]): 73%
O=C(N/N=C/c1c2ccccc2c(/C=N/NC(=O)c2cccnc2)c2ccccc12)c1cccnc1	0	0	–	–
Cl.Cl.N/C(=N\N=C\c1c2ccccc2c(/C=N/N/C(N)=N/CCO)c2ccccc12)NCCO	0	–	–	Cures (Mus musculus [6]): 1; ILS at 25 mg/kg (Mus musculus [14]): 90%; ILS at 12 mg/kg (Mus musculus [8]): 80%
Cc1ccc2c(/C=N/NC3=NCCN3)c3ccccc3c(/C=N/NC3=NCCN3)c2c1Cl.Cl.Cl	0	–	–	Cures (Mus musculus [6]): 4; ILS at 12.5 mg/kg (Mus musculus [7]): 130%; ILS at 12.5 mg/kg (Mus musculus [13]): 220%
CN(C)/N=C/c1c2ccccc2c(/C=N/N(C)C)c2ccccc12	0	0	–	–
C(=N\NC1=NCCN1)/C1c2ccccc2C(/C=N/NC2=NCCN2)c2ccccc21.Cl.Cl (stereo not given)	–	–	0	ILS at 12.5 mg/kg (Mus musculus [7]): 72%; ILS at 12.5 mg/kg (Mus musculus [13]): 100%
N=C(N/N=C/c1c2ccccc2c(/C=N/NC(=N)NC2CCc3ccccc32)c2ccccc12)NC1CCc2ccccc21 (stereo not given)	0	80	0	ILS at 25 mg/kg (Mus musculus [9]): 62%
CC(C)/N=C(/N/N=C/c1c2ccccc2c(/C=N/N=C(NC(C)C)NC(C)C)c2ccccc12)NC(C)C	0	–	0	ILS (Mus musculus [10]): 0%; ILS at 50 mg/kg (Mus musculus [4]): 50%
C(=N\NC1=NCc2ccccc2CN1)/c1c2ccccc2c(/C=N/NC2=NCc3ccccc3CN2)c2ccccc12	0	30	–	–
CCN(CC)CC/N=C(\S)N/N=C/c1c2ccccc2c(/C=N/N/C(S)=N/CCN(CC)CC)c2ccccc12.Cl.Cl	0	–	–	ILS at 6.25 mg/kg (Mus musculus [11]): 95%
